Measured values: ChEMBL document CHEMBL5325481, “Examination of the Impact of Triazole Position within Linkers on Solubility and Lipophilicity of a CDK9 Degrader Series” (ACS Med Chem Lett, 2023)
Values after ≈ are worked out from the molar mass of the structure shown.

How the values were obtained:
[1] = Kinetic solubility of the compound at pH 7.4 incubated for 1.5 hrs under shaking condition by UV plate reader analysis; type: physicochemical; conditions: buffer, read-out: Kinetic_solubility
[2] = Lipophilicity, logK of compound at pH 7.7 in presence of 80% acetonitrile by HPLC analysis; type: physicochemical; conditions: buffer
[3] = system: MV4-11; test: Antiproliferative activity against human MV4-11 cells assessed as inhibition of cell growth measured after 48 hrs by MTS assay; type: functional, cell-based; conditions: MV4-11, 48 h
[4] = Aqueous solubility of the compound; type: physicochemical
[5] = system: MV4-11; test: Antiproliferative activity against human MV4-11 cells assessed as inhibition of cell growth measured after 48 hrs in presence of human serum by MTS assay; type: functional
Summary of the method: (§1)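 MV4-11 AML cells exposed to compound, with growth medium supplemented with either human serum or fetal bovine serum. Cytotoxicity IC50 was determined in each serum condition. The serum shift is the change in activity between human serum and fetal bovine serum.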

[6] = system: MV4-11; test: Antiproliferative activity against human MV4-11 cells assessed as inhibition of cell growth measured after 48 hrs in presence of fetal bovine serum by MTS assay; type: functional; summary of the method: as §1
[7] = system: MV4-11; test: Antiproliferative activity against human MV4-11 cells assessed as fold decrease in cell growth measured after 48 hrs in presence of human serum by MTS assay; type: functional; summary of the method: as §1
[8] = molecular target: T1, Protein cereblon/Cyclin-dependent kinase 9 (Homo sapiens, UniProt P50750+Q96SW2); test: PROTAC activity at CRBN/CDK9 in human MOLM-13 cells assessed as induction of CDK9 degradation incubated for 6 hrs by Western blot analysis
Target sequence in this assay (P50750 whole entry): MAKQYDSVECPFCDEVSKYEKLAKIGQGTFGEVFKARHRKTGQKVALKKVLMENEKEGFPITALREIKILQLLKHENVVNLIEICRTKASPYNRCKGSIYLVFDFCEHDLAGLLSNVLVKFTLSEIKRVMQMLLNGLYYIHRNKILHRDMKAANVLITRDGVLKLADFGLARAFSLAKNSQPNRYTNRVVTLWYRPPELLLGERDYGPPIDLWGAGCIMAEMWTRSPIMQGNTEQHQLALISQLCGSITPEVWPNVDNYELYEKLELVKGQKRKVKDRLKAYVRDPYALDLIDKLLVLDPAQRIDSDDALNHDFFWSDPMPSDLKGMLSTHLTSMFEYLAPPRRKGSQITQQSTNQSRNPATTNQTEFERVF
Target sequence in this assay (Q96SW2 whole entry): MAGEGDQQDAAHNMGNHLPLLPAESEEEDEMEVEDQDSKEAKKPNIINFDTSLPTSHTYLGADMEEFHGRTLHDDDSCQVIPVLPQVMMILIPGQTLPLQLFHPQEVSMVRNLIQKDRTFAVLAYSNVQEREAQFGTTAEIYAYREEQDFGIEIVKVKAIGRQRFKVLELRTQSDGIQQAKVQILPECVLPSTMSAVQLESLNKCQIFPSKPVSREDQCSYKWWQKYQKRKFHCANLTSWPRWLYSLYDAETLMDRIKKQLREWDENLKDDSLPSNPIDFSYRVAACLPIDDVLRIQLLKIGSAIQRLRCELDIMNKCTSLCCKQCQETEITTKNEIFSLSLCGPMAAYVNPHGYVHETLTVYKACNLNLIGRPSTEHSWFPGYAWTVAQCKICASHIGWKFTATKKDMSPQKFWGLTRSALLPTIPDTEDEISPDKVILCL

[9] = molecular target: T1, Protein cereblon/Cyclin-dependent kinase 9; test: PROTAC activity at CRBN/CDK9 in human MOLM-13 cells assessed as induction of CDK9 degradation by measuring maximal efficacy at 0.01 to 5 uM incubated for 6 hrs by Western blot analysis relative to control; conditions: dose 0.01-5 µM
Target sequence in this assay (P50750 whole entry, looked up): as the sequence (P50750 whole entry) above
Target sequence in this assay (Q96SW2 whole entry, looked up): as the sequence (Q96SW2 whole entry) above

SMILES | solubility kinetic at 1.5 h [1] [µM] | log K [2] | IC50 ([3]; read-out: IC50) [nM] | IC50 ([3]; read-out: pIC50 (converted)) [nM] | solubility [4] [µM] | DC50 [8] [nM] | Emax [9] [%] | EC [5] [nM] | EC [6] [nM] | fold change (FC) [7]
O=C1CCC(N2C(=O)c3cccc(OCCCCCCCCn4cc(CCCCCCN5CCC(NC(=O)c6n[nH]cc6NC(=O)c6c(Cl)cccc6Cl)CC5)nn4)c3C2=O)C(=O)N1 (configuration not stated) | 2.38 (≈ 2.18 µg/mL) | 0.184 | 70 | 79.4 |  | 70 | 86.2 |  |  | 
O=C(NC1CCNCC1)c1n[nH]cc1NC(=O)c1c(Cl)cccc1Cl [AT-7519] | 512 (≈ 196 µg/mL) | 0.134 | 120 | 126 |  |  |  |  |  | 
O=C1CCC(N2C(=O)c3cccc(OCCCCn4cc(CCCCCCCCCCN5CCC(NC(=O)c6n[nH]cc6NC(=O)c6c(Cl)cccc6Cl)CC5)nn4)c3C2=O)C(=O)N1 (configuration not stated) | 3.42 (≈ 3.14 µg/mL) | 0.197 | 10 | 7.94 |  | 40 | 88.6 | 28.6 | 8.8 | 3
O=C1CCC(N2C(=O)c3cccc(OCCCCCn4cc(CCCCN5CCC(NC(=O)c6n[nH]cc6NC(=O)c6c(Cl)cccc6Cl)CC5)nn4)c3C2=O)C(=O)N1 (configuration not stated) | 12.4 (≈ 10.5 µg/mL) | 0.1 | 240 | 251 |  | 130 | 67.5 |  |  | 
O=C1CCC(N2C(=O)c3cccc(OCCCCCn4cc(CCCCCN5CCC(NC(=O)c6n[nH]cc6NC(=O)c6c(Cl)cccc6Cl)CC5)nn4)c3C2=O)C(=O)N1 (configuration not stated) | 13.2 (≈ 11.4 µg/mL) | 0.112 | 130 | 126 | 13.2 (≈ 11.4 µg/mL) | 950 | 68.5 |  |  | 
O=C1CCC(N2C(=O)c3cccc(OCCCCCCCn4cc(CCCCCN5CCC(NC(=O)c6n[nH]cc6NC(=O)c6c(Cl)cccc6Cl)CC5)nn4)c3C2=O)C(=O)N1 (configuration not stated) | 5.46 (≈ 4.86 µg/mL) | 0.14 | 50 | 50.1 |  | 100 | 70.1 |  |  | 

More lines, main results first:

solubility kinetic at 1.5 h [1] [µM] | log K [2] | IC50 ([3]; read-out: IC50) [nM] | IC50 ([3]; read-out: pIC50 (converted)) [nM] | solubility [4] [µM] | DC50 [8] [nM] | Emax [9] [%] | SMILES | EC [5] [nM] | EC [6] [nM] | fold change (FC) [7]
5.65 (≈ 4.87 µg/mL) | 0.146 | 50 | 50.1 | 5.65 (≈ 4.87 µg/mL) | 60 | 88.3 | O=C1CCC(N2C(=O)c3cccc(OCCCCCCCCn4cc(CCN5CCC(NC(=O)c6n[nH]cc6NC(=O)c6c(Cl)cccc6Cl)CC5)nn4)c3C2=O)C(=O)N1 (configuration not stated) | 881.9 | 46.9 | 20
40.9 (≈ 34.1 µg/mL) | 0.084 | 190 | 200 | ≥ 40 | 70 | 79.1 | O=C1CCC(N2C(=O)c3cccc(OCCCCn4cc(CCCCN5CCC(NC(=O)c6n[nH]cc6NC(=O)c6c(Cl)cccc6Cl)CC5)nn4)c3C2=O)C(=O)N1 (configuration not stated) | 69.3 | 190.1 | 3
4.7 (≈ 4.31 µg/mL) | 0.176 | 60 | 63.1 |  | 60 | 78 | O=C1CCC(N2C(=O)c3cccc(OCCCCCCCn4cc(CCCCCCCN5CCC(NC(=O)c6n[nH]cc6NC(=O)c6c(Cl)cccc6Cl)CC5)nn4)c3C2=O)C(=O)N1 (configuration not stated) |  |  | 
12.9 (≈ 11.1 µg/mL) | 0.116 | 70 | 79.4 | 12.9 (≈ 11.1 µg/mL) | 100 | 75.3 | O=C1CCC(N2C(=O)c3cccc(OCCCCn4cc(CCCCCCN5CCC(NC(=O)c6n[nH]cc6NC(=O)c6c(Cl)cccc6Cl)CC5)nn4)c3C2=O)C(=O)N1 (configuration not stated) |  |  | 
31.3 (≈ 26.5 µg/mL) | 0.106 | 190 | 200 |  | 400 | 58.6 | O=C1CCC(N2C(=O)c3cccc(OCCCCn4cc(CCCCCN5CCC(NC(=O)c6n[nH]cc6NC(=O)c6c(Cl)cccc6Cl)CC5)nn4)c3C2=O)C(=O)N1 (configuration not stated) |  |  | 
